From ChEMBL document CHEMBL4673246, “Directing Drugs to Bugs: Antibiotic-Carbohydrate Conjugates Targeting Biofilm-Associated Lectins of Pseudomonas aeruginosa” (J Med Chem, 2020)
Values after ≈ are worked out from the molar mass of the structure shown.

Columns and labels:
Pseudomonas aeruginosa [1] = experiment: Potency index ratio of pNP-beta-D-Gal IC50 to test compound IC50 for Inhibition of Pseudomonas aeruginosa ATCC 33347 LecA expressed in Escherichia coli BL21(DE3) cells
Pseudomonas aeruginosa [2] = experiment: Potency index ratio of Me-alpha-D-Gal IC50 to test compound IC50 for Inhibition of Pseudomonas aeruginosa ATCC 33347 LecA expressed in Escherichia coli BL21(DE3) cells
[3] = Inhibition of Pseudomonas aeruginosa ATCC 33347 LecA expressed in Escherichia coli BL21(DE3) cells incubated for 30 to 60 mins by (N-(fluorescein-5-yl)-N'-(beta-D-(m-aminophenyl)-galactopyranosyl)thiocarbamide) reporter based fluorescence polarization assay
Method in brief: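 LecA at 40 μM with 20 nM fluorescein-galactoside reporter in TBS/Ca. Test compound serial dilutions in 30% DMSO co-solvent, triplicate. Incubation 30–60 min at room temperature, then fluorescence polarization read (ex 485, em 535 nm), blank-corrected for LecA alone. Four-parameter fit with plateaus fixed by the p-nitrophenyl β-D-galactoside control. At least three independent plates.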

[4] = Inhibition of Pseudomonas aeruginosa PAO1 LecB expressed in Escherichia coli BL21(DE3) cells incubated for 4 to 8 hrs by (N-(fluorescein-5-yl)-N'-(alpha-L-fucopyranosyl ethylene)thiocarbamide) reporter based fluorescence polarization assay
[5] = Inhibition of Pseudomonas aeruginosa PA14 LecB expressed in Escherichia coli BL21(DE3) cells incubated for 4 to 8 hrs by (N-(fluorescein-5-yl)-N'-(alpha-L-fucopyranosyl ethylene)thiocarbamide) reporter based fluorescence polarization assay
Pseudomonas aeruginosa [6] = experiment: Antibacterial activity against Pseudomonas aeruginosa PA14 assessed as growth inhibition after 18 to 20 hrs in presence of PMBN by broth microdilution assay; assay type: functional; settings: time 18-20 hrs
Method in brief: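 Cation-supplemented Mueller-Hinton broth II; final inoculum 5 × 10^5 CFU/mL. Incubated at 37 °C for 18–20 h. MIC read visually as the lowest concentration without growth; at least three independent experiments.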

Pseudomonas aeruginosa [7] = experiment: Antibacterial activity against Pseudomonas aeruginosa PAO1 assessed as growth inhibition after 18 to 20 hrs in presence of PMBN by broth microdilution assay; assay type: functional; settings: time 18-20 hrs
Method in brief: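 Broth microdilution per EUCAST guidelines in Müller-Hinton broth II (Ca2+/Mg2+ supplemented, pH 7.3). Colonies from overnight LB-agar plates were suspended to OD600 0.08–0.13, diluted 1:100, final inoculum 5 × 10^5 CFU/mL. PMBN at 2 μg/mL was added to the inoculum where indicated. Incubation 37 °C, 18–20 h. MIC was the lowest concentration with no visible growth. At least three independent experiments.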

Escherichia coli [8] = experiment: Antibacterial activity against Escherichia coli DSM 1116 assessed as growth inhibition after 18 to 20 hrs by broth microdilution assay; assay type: functional; settings: time 18-20 hrs
Method in brief: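 Broth microdilution per EUCAST guidelines in Müller-Hinton broth II (Ca2+/Mg2+ supplemented, pH 7.3). Test range 128 to 0.125 μg/mL, from DMSO stocks. Colonies from overnight LB-agar plates were suspended to OD600 0.08–0.13, diluted 1:100, final inoculum 5 × 10^5 CFU/mL. PMBN at 2 μg/mL was added to the inoculum where indicated. Incubation 37 °C, 18–20 h. MIC was the lowest concentration with no visible growth. At least three independent experiments.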

Escherichia coli [9] = experiment: Antibacterial activity against Escherichia coli K-12 MG1655 assessed as growth inhibition after 18 to 20 hrs by broth microdilution assay; assay type: functional; settings: time 18-20 hrs
Method in brief: (§1)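 Overnight LB-agar colonies suspended to OD600 0.08–0.13, diluted 1:100; final inoculum 5 × 10^5 CFU/mL. 37 °C, 18–20 h, humid. MIC = lowest concentration without visible growth; range from at least three independent experiments.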

Staphylococcus carnosus = experiment: Antibacterial activity against Staphylococcus carnosus DSM 20501 assessed as growth inhibition after 18 to 20 hrs by broth microdilution assay; assay type: functional; settings: time 18-20 hrs; method in brief: as §1
Pseudomonas aeruginosa [10] = experiment: Antibacterial activity against Pseudomonas aeruginosa PAO1 assessed as growth inhibition after 18 to 20 hrs by broth microdilution assay; assay type: functional; settings: time 18-20 hrs; method in brief: as §1
Pseudomonas aeruginosa [11] = experiment: Antibacterial activity against Pseudomonas aeruginosa PA14 harboring LecA deletion mutant assessed as growth inhibition after 18 to 20 hrs by broth microdilution assay; assay type: functional; settings: time 18-20 hrs; method in brief: as §1
Pseudomonas aeruginosa [12] = experiment: Antibacterial activity against Pseudomonas aeruginosa PA14 harboring LecB deletion mutant assessed as growth inhibition after 18 to 20 hrs by broth microdilution assay; assay type: functional; settings: time 18-20 hrs; method in brief: as §1
Pseudomonas aeruginosa [13] = experiment: Antibacterial activity against Pseudomonas aeruginosa PA14 assessed as growth inhibition after 18 to 20 hrs by broth microdilution assay; assay type: functional; settings: time 18-20 hrs; method in brief: as §1
[14] = Cytotoxicity against human A549 cells assessed as growth inhibition at 100 uM after 48 hrs by MTT assay relative to control; assay type: cell-based; settings: read-out: GI
Method in brief: (§2)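 MTT assay: HEK293 or A549 cells seeded at 2 × 10^5 per well. Compounds (final DMSO 1%) were added 24 h after seeding. Living cell mass was read after 48 h.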

[15] = Cytotoxicity against HEK293 cells assessed as growth inhibition at 100 uM after 48 hrs by MTT assay relative to control; assay type: cell-based; settings: human, read-out: GI; method in brief: as §2
[16] = Protein binding in human plasma at 1 uM measured up to 6 hrs by LC-MS/MS analysis; assay type: ADME, cell-free
Method in brief: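 Rapid equilibrium dialysis: human plasma diluted with PBS pH 7.4 on one side, PBS on the other, compound at 1 μM final. Shaken at 37 °C for 6 h. Sampled at 0, 5 and 6 h and quantified by LC-MS/MS. Binding calculated from the concentration difference between chambers. Warfarin as control.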

[17] = Clearance in mouse liver microsomes; assay type: ADME, Microsome
[18] = Clearance in human liver microsomes; assay type: ADME, Microsome
[19] = Half life in human plasma at 40 uM measured up to 150 mins by LC-MS/MS analysis; assay type: ADME, cell-free

Structure (SMILES) | IC50 [3] [µM] | MIC (Pseudomonas aeruginosa [6]) [µg/mL] | MIC (Pseudomonas aeruginosa [7]) [µg/mL] | MIC (Escherichia coli [8]) [µg/mL] | MIC (Escherichia coli [9]) [µg/mL] | MIC (Staphylococcus carnosus) [µg/mL] | MIC (Pseudomonas aeruginosa [10]) [µg/mL] | MIC (Pseudomonas aeruginosa [11]) [µg/mL] | MIC (Pseudomonas aeruginosa [12]) [µg/mL] | MIC (Pseudomonas aeruginosa [13]) [µg/mL] | also measured
[N-]=[N+]=NCCC(=O)Nc1ccc(S[C@@H]2O[C@H](CO)[C@H](O)[C@H](O)[C@H]2O)cc1 | 30.9 | – | – | – | – | – | – | – | – | – | Ratio IC50 (Pseudomonas aeruginosa [1]): < 2; Ratio IC50 (Pseudomonas aeruginosa [2]): < 3
C[C@@H]1O[C@H](CNS(=O)(=O)c2ccc(CCN=[N+]=[N-])s2)[C@@H](O)[C@H](O)[C@@H]1O | – | – | – | – | – | – | – | – | – | – | IC50 [4]: 3.91 µM; IC50 [5]: 1.87 µM
O=[N+]([O-])c1ccc(O[C@@H]2O[C@H](CO)[C@H](O)[C@H](O)[C@H]2O)cc1 | 52.7 | – | – | – | – | – | – | – | – | – | –
C[C@@H]1O[C@H](CNS(=O)(=O)c2ccc(CCn3cc(CCN4CCN(c5cc6c(cc5F)c(=O)c(C(=O)O)cn6C5CC5)CC4)nn3)s2)[C@@H](O)[C@H](O)[C@@H]1O | – | 64 | ≥ 64 | 32 (≈ 41.2 µM) | 16 (≈ 20.6 µM) | ≥ 64 | – | – | – | – | IC50 [4]: 2.53 µM; IC50 [5]: 1 µM
O=C(Cn1cc(CCN2CCN(c3cc4c(cc3F)c(=O)c(C(=O)O)cn4C3CC3)CC2)nn1)Nc1ccc(S[C@@H]2O[C@H](CO)[C@H](O)[C@H](O)[C@H]2O)cc1 | 21.6 | 16 | 32 | – | 8 (≈ 10.6 µM) | 64 (≈ 84.9 µM) | > 64 | ≥ 64 | ≥ 64 | ≥ 64 | –
O=C(CCCn1cc(CCN2CCN(c3cc4c(cc3F)c(=O)c(C(=O)O)cn4C3CC3)CC2)nn1)Nc1ccc(S[C@@H]2O[C@H](CO)[C@H](O)[C@H](O)[C@H]2O)cc1 | 29.3 | 32 | 32 | 4 (≈ 5.12 µM) | 16 (≈ 20.5 µM) | 64 (≈ 81.9 µM) | > 64 | > 64 | > 64 | > 64 | –
[N-]=[N+]=NCC(=O)Nc1ccc(S[C@@H]2O[C@H](CO)[C@H](O)[C@H](O)[C@H]2O)cc1 | 31.7 | – | – | – | – | – | – | – | – | – | Ratio IC50 (Pseudomonas aeruginosa [1]): < 2; Ratio IC50 (Pseudomonas aeruginosa [2]): < 3
O=C(CCCn1cc(CN2CCN(c3cc4c(cc3F)c(=O)c(C(=O)O)cn4C3CC3)CC2)nn1)Nc1ccc(S[C@@H]2O[C@H](CO)[C@H](O)[C@H](O)[C@H]2O)cc1 | 27.3 | 4 | 4 | 2 (≈ 2.6 µM) | 1 (≈ 1.3 µM) | – | 16 (≈ 20.8 µM) | 8 (≈ 10.4 µM) | 8 (≈ 10.4 µM) | 8 (≈ 10.4 µM) | –
[N-]=[N+]=NCCCCC(=O)Nc1ccc(S[C@@H]2O[C@H](CO)[C@H](O)[C@H](O)[C@H]2O)cc1 | 29.9 | – | – | – | – | – | – | – | – | – | Ratio IC50 (Pseudomonas aeruginosa [1]): < 2; Ratio IC50 (Pseudomonas aeruginosa [2]): < 3
O=C(Cn1cc(CN2CCN(c3cc4c(cc3F)c(=O)c(C(=O)O)cn4C3CC3)CC2)nn1)Nc1ccc(S[C@@H]2O[C@H](CO)[C@H](O)[C@H](O)[C@H]2O)cc1 | 30.4 | 4 | 4 | – | 2 (≈ 2.7 µM) | 32 (≈ 43.3 µM) | 16 (≈ 21.6 µM) | – | – | – | inhibition at 48 h, 100 µM [14]: 5%; inhibition at 48 h, 100 µM [15]: 8%; PPB [16]: 69%; microsomal CLint [17]: 10 µL/min/mg; microsomal CLint [18]: 10 µL/min/mg; half-life at […], 40 µM [19]: > 2.5 h
O=C(CCCCn1cc(CCN2CCN(c3cc4c(cc3F)c(=O)c(C(=O)O)cn4C3CC3)CC2)nn1)Nc1ccc(S[C@@H]2O[C@H](CO)[C@H](O)[C@H](O)[C@H]2O)cc1 | 26.2 | 32 | 32 | 4 (≈ 5.03 µM) | 16 (≈ 20.1 µM) | ≥ 64 | > 64 | > 64 | > 64 | > 64 | –
O=C(CCCCn1cc(CN2CCN(c3cc4c(cc3F)c(=O)c(C(=O)O)cn4C3CC3)CC2)nn1)Nc1ccc(S[C@@H]2O[C@H](CO)[C@H](O)[C@H](O)[C@H]2O)cc1 | 28.3 | 2 | 8 | 4 (≈ 5.12 µM) | 2 (≈ 2.56 µM) | – | 32 (≈ 40.9 µM) | – | – | – | –
O=C(CCn1cc(CN2CCN(c3cc4c(cc3F)c(=O)c(C(=O)O)cn4C3CC3)CC2)nn1)Nc1ccc(S[C@@H]2O[C@H](CO)[C@H](O)[C@H](O)[C@H]2O)cc1 | 32.2 | 8 | 4 | – | 2 (≈ 2.65 µM) | 32 (≈ 42.5 µM) | 16 (≈ 21.2 µM) | 8 (≈ 10.6 µM) | 8 (≈ 10.6 µM) | 8 (≈ 10.6 µM) | –
CO[C@H]1O[C@H](CO)[C@H](O)[C@H](O)[C@H]1O | 71.7 | – | – | – | – | – | – | – | – | – | –
O=C(CCn1cc(CCN2CCN(c3cc4c(cc3F)c(=O)c(C(=O)O)cn4C3CC3)CC2)nn1)Nc1ccc(S[C@@H]2O[C@H](CO)[C@H](O)[C@H](O)[C@H]2O)cc1 | 28 | 32 | 32 | – | 16 (≈ 20.8 µM) | > 64 | > 64 | > 64 | > 64 | > 64 | –
[N-]=[N+]=NCCCC(=O)Nc1ccc(S[C@@H]2O[C@H](CO)[C@H](O)[C@H](O)[C@H]2O)cc1 | 31.1 | – | – | – | – | – | – | – | – | – | Ratio IC50 (Pseudomonas aeruginosa [1]): < 2; Ratio IC50 (Pseudomonas aeruginosa [2]): < 3
O=C(O)c1cn(C2CC2)c2cc(N3CCNCC3)c(F)cc2c1=O [CIPROFLOXACIN] | – | – | – | < 0.125 | < 0.125 | < 0.125 | – | 0.05 (≈ 0.151 µM) | 0.05 (≈ 0.151 µM) | – | inhibition at 48 h, 100 µM [14]: 18%; inhibition at 48 h, 100 µM [15]: 48%
